# Experimental data taken from PMC3940870 (Nature, 2013).
# pIC50: −log10 of the molar value.
# What was measured:
# [1] = system: P. berghei sporozoites expressing luciferase; conditions: 2.5 mg/kg; stated as known, no reference given; cited from earlier work
# [2] = system: P. falciparum NF54 gametocytes; experiment: Gametocyte viability assay; assay type: cell-based; conditions: Plasmodium falciparum, NF54, 72 h, read-out: IC50, gametocyte viability
# How it was run: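 NF54 stage III–V gametocytes came from cultures cleared of asexual parasites with 50 mM N-acetyl-D-glucosamine for 3 days, then purified on a discontinuous Percoll gradient. Viability was read by a modified pLDH assay with resazurin substrate after 72-hr exposure. The 9-point series (0.1 nM–1 μM, 0.5 log10 steps) ran in quadruplicate over 2 plates and 2 parasite batches. Controls were 1 μM DHA (MIN) and vehicle (MAX). IC50 came from four-parameter nonlinear regression.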
# [3] = system: P. falciparum schizonts (Dd2), reinvasion of RBCs; experiment: Physical disruption/merozoite release assay; assay type: cell-based, Plasmodium falciparum; conditions: ~5×IC50 imidazopyrazine or 1 μM E-64
smiles,measurement,setting,value
"O=C1C(O)=C([C@H]2CC[C@H](c3ccc(Cl)cc3)CC2)C(=O)c2ccccc21 [ATQ, atovaquone]",causal prophylactic protection,[1],100%
"C[C@H]1[C@@H](O)O[C@@H]2O[C@@]3(C)CC[C@H]4[C@H](C)CC[C@@H]1[C@@]24OO3 [DHA, dihydroartemisinin]",pIC50,[2],7.80
CC(C)C[C@H](NC(=O)[C@H]1O[C@@H]1C(=O)O)C(=O)NCCCCN=C(N)N [E-64],reinvasion parasitemia after mechanical rupture of treated schizonts,[3],2–3%
